High-throughput results (PubChem BioAssay)
An excerpt weighted towards active compounds, which were near 4.9% of everything screened.
STAT3 inh – IL-6 driven STAT3 reporter inhibitors, primary screen, U3A cells, luciferase, luminescence, MLSCN library | IL-6 STAT3-luciferase reporter; host cell line lacks STAT1 | inhibition, % at 5.5 µM | actives 0.89% (n = 190,000);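 active means inhibition above the mean inhibition across all screened compounds plus 3 SD, cut at about 44% in these data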;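 further: 0% = DMSO only wells and 100% = 100 µM nifuroxazide control wells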
NF-kB neuron act – activators of NF-kB expression in neurons, primary screen, cell-based, HTS; human neuronal cells, NF-kB reporter expression; active compounds read high; fold change at 12.5 µM; actives 1.6% (n = 190,000); AID 1239, 2008; in the data active means fold change above about 3.3
STAT1 blocker – STAT1 signaling inhibitors, primary screen, cell-based, HTS, luciferase reporter; inhibition, % at 5.5 µM; NIH 3T3 STAT1-luciferase reporter, IFN-gamma, luminescence; actives 0.35% (n = 200,000);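 active means inhibition above a set limit, the mean inhibition across all tested compounds plus 3 SD, cut at about 34% in these data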;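 further: 0% = IFN-gamma with DMSO and 100% = IFN-gamma with 300 µM nifuroxazide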
STAT3 act – IL-6 driven STAT3 reporter potentiators, primary screen, U3A cells, luciferase, luminescence, MLSCN library; IL-6 STAT3-luciferase reporter; 100% = signal with IL-6 EC80 alone; activation (% of control), % at 5.6 µM; actives 0.91% (n = 190,000); AID 871, 2007;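 active means activation above the screen-wide mean of compound activation plus 3 SD, cut at about 130% in these data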;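 further: 0% = background luminescence of wells with medium and substrate only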
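Material: human U3A cells carrying STAT3-luciferase construct. Measured by: reporter luminescence signal. Timing: compound 1 h, then IL-6 6 h at 37 °C.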
APP 5'UTR act – activators of APP 5'UTR luciferase reporter, primary screen, SH-SY5Y cells. SH-SY5Y APP 5'UTR luciferase reporter, luminescence; zero percent = DMSO vehicle wells. actives 1% (n = 190,000). activation, % at 2 µM;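 active means activation above a set limit, based on mean plus 3 SD of controls, cut at about 140% in these data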
STAT1 act – STAT1 signaling activators, primary screen, cell-based, HTS, luciferase reporter | NIH 3T3 STAT1-luciferase reporter, IFN-gamma, luminescence; 100% = IFN-gamma alone, no compound | activation (% of control), % at 5.5 µM | actives 2.6% (n = 200,000) | AID 932, 2007;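 active means activation above the screen-wide mean activation plus 3 SD, cut at about 130% in these data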;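 further: raw ratio to IFN-gamma control signal so 100% means no change and 0% no light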
* hit, by the source's call.

SMILES	STAT3 inh	NF-kB neuron act	STAT1 blocker	STAT3 act	APP 5'UTR act	STAT1 act
NNC(=O)c1ccc(CN2CCCCC2)o1	-5	1.1	-3	109	-2	101
O=C(Nc1ccccc1)N1CC=C(c2ccccc2)CC1	19	2.2	-48	87	56	145*
O=C(CCc1ccccc1)Nc1ccc2ccccc2n1	0	5.3*	-56	104	140*	149*
Cc1cccc(Nc2nc(-c3ccncc3)cs2)c1	-1	0.67	-34	112	51	130*
CCCCCCCCCC(=O)Nc1cccnc1	9	1.1	2	95	-1	96
COc1cc2c(cc1OC)C(C(=O)NCCN(C)C)C(c1cccs1)N(C)C2=O (configuration not stated)	0	1.5	-3	101	1	104
COc1ccc(C(=O)N/N=C/C2CC=CCC2)cc1OC (configuration not stated)	5	1.1	-2	97	-5	101
Cn1c(-c2ccc3c(c2)OCO3)cnc1NCc1ccccc1Cl	20	2.3	-45	88	60	140*
COc1ccc2nc(NC(C)=O)sc2c1	-2	2.6	-43	103	82	139*
CCNS(=O)(=O)c1ccc2c(c1)NCC2	-6	1.2	17	105	15	85
Cc1cc(NC(=S)N(Cc2ccc(Br)cc2)Cc2ccc(C(=O)O)cc2)ccc1Cl	13	0.89	-4	98	-15	103
Cc1cc(NC(=O)CSc2nc3ccccc3c(=O)n2C(C)c2ccccc2)no1 (configuration not stated)	-33	3.6*	12	134*	22	89
COc1ccc(CC(=O)NNC(=O)CSc2nc(C)c(C)c(=O)[nH]2)cc1	5	1.1	-8	100	5	105
O=C(O)c1cccc(NC(=S)NC(=O)c2ccc(-c3ccccc3)cc2)c1	30	3.3*	5	76	44	96
C=CCN1C(=O)N/C(=C/c2ccccc2OCC(=O)Nc2ccc(F)cc2)C1=O	1	1.4	3	97	10	99
CCCCCCN1C=CC(=C2C(=O)c3ccccc3C2=O)C=C1	100*	1.3	81*	16	48	24
O=C(CCc1ccccc1)Nc1ccc2c(c1)OCCO2	1	4.5*	-50	102	132	145*
CCCn1c2c(c(O)c(C(=O)Nc3ccccc3)c1=O)CCCC2	-28	1.2	-2	133*	11	102
COc1ccccc1C1=NC(c2ccc(F)cc2)N=C1C (configuration not stated)	8	1.8	-35	103	17	131*
Cn1ncc([N+](=O)[O-])c1C(=O)Nc1ccc(-c2nc3ccccc3o2)cc1	27	1.6	-30	83	68	128
Cc1ccc(-n2c(SCC(=O)N3Cc4ccccc4CC3C(=O)O)nnc2-c2cccnc2)c(C)c1 (configuration not stated)	4	0.91	-1	93	-3	100
CC1(C)CN(c2ccccc2)N(Cc2ccc(F)cc2)C1=O	13	1	5	92	2	95
O=C(Nc1nncs1)c1cc2c(s1)CCC2	-4	1.1	-29	105	40	127
CN1CCN(c2ccc(C(=O)c3ccc(Br)cc3)cc2[N+](=O)[O-])CC1	-1	0.93	-15	103	-4	112
Cc1ccc(C)[n+](CC(=O)c2ccc(-c3ccccc3)cc2)c1	6	0.74	23	96	1	78
C=CCN(c1ccc(C(=O)Nc2ccc(C)c(C)c2)cc1)S(C)(=O)=O	-7	1.1	1	104	4	99
Cc1csc2ncc(C(=O)Nc3ccon3)c(=O)n12	14	1.3	-6	91	-2	105
CCOc1ccc(C(C(=O)NC2CCCC2)N(CCCO)C(=O)c2ccc(-c3ccccc3)[nH]2)cc1 (configuration not stated)	-4	0.73	-8	108	0	109
CCS(=O)(=O)N1Cc2ccccc2CC1C(=O)Nc1nccs1 (configuration not stated)	-21	1.7	-36	118	81	133*
